This note sets out measurements from ChEMBL document CHEMBL4138189, “Role of the Benzodioxole Group in the Interactions between the Natural Alkaloids Chelerythrine and Coptisine and the Human Telomeric G-Quadruplex DNA. A Multiapproach Investigation” (J Nat Prod, 2017).

The test system of test [1] is Quadruplex DNA. In words: Stabilization of 5'Dabcyl/3'FAM labeled human telomeric sequence G-quadruplex DNA assessed as change in melting temperature up to 30 uM in presence of KCl by fluorescence assay. In kind it is nucleic-acid assay. The procedure, abridged: (§1)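 Labelled telomeric DNA, 0.25 μM strand, in 10 mM LiOH, pH 7.5 (H3PO4), 50 mM KCl, with increasing ligand. Samples were heated and cooled over 25–95 °C at 0.1 °C/s, held 5 min at 30 °C, then heated to 95 °C at 1 °C/min. Fluorescence excited at 488 nm, read at 520 nm. Tm from first derivative of melting profile; at least triplicate, errors ±0.3 °C.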

Test [2] relates to Calf thymus DNA. The test can be described thus: Stabilization of calf thymus DNA assessed as change in melting temperature at 5 uM by fluorescence assay. In kind it is nucleic-acid assay. The settings on record: Bos taurus.
Test [3] deals with Quadruplex DNA. In words: Stabilization of 5'Dabcyl/3'FAM labeled human telomeric sequence G-quadruplex DNA assessed as change in melting temperature at 5 uM in presence of KCl by fluorescence assay. In kind it is nucleic-acid assay. The procedure, abridged:
as §1

The target in test [4] is Quadruplex DNA. The test can be described thus: Displacement of thiazole orange from telomeric 22 H1 G-quadruplex DNA (unknown origin) in presence of KCl by fluorescent intercalator displacement assay. In kind it is nucleic-acid assay. The procedure, abridged: (§2)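 Target DNA (0.62 μM) was mixed with thiazole orange (1.24 μM) in 10 mM Tris, 50 mM KCl, pH 7.5, at 25 °C and titrated with compound. Fluorescence was excited at 501 nm and read at 520–680 nm. Displacement = 100 − (F/F0 × 100); EC50 was taken from displacement versus concentration. Each titration was run at least in triplicate.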

Test [5] deals with Quadruplex DNA. The test can be described thus: Displacement of thiazole orange from wild-type telomeric 22 H2 G-quadruplex DNA (unknown origin) in presence of KCl by fluorescent intercalator displacement assay. It is filed as nucleic-acid assay. The procedure, abridged:
as §2

The nature of test [6]: Selectivity ratio of EC50 for displacement of thiazole orange from wild-type telomeric 22 H2 G-quadruplex DNA (unknown origin) to EC50 for displacement of thiazole orange from telomeric 22 H1 G-quadruplex DNA (unknown origin). The procedure, abridged:
as §2

Test [7] deals with Quadruplex DNA. The test can be described thus: Binding affinity to telomeric 22 H1 G-quadruplex DNA (unknown origin) assessed as increase in positive cotton effect at 295 nm at 40 to 80 uM by electronic circular dichorism spectra analysis. In kind it is nucleic-acid assay. In outline: (§3)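 DNA annealed at 4 μM (strand concentration) in 10 mM Tris, 50 mM KCl, pH 7.5, with or without 40% MPD. ECD spectra were read at 230–350 nm in a 10 mm cell under Peltier temperature control, without ligand and with increasing ligand (0–80 μM). Cotton effects were converted to mean residue ellipticity.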

Test [8] deals with Quadruplex DNA. In words: Binding affinity to telomeric 22 H1 G-quadruplex DNA (unknown origin) assessed as decrease in positive cotton effect at 260 nm at 40 to 80 uM by electronic circular dichorism spectra analysis. In kind it is nucleic-acid assay. The procedure, abridged:
as §3

The test system of test [9] is Quadruplex DNA. In words: Binding affinity to wild-type telomeric 22 H2 G-quadruplex DNA (unknown origin) assessed as increase in positive cotton effect at 295 nm at 40 to 80 uM in presence of KCl by electronic circular dichorism spectra analysis. In kind it is nucleic-acid assay. The procedure, abridged: as §3
Test [10] concerns Quadruplex DNA. In words: Binding affinity to wild-type telomeric 22 H2 G-quadruplex DNA (unknown origin) assessed as decrease in positive cotton effect at 260 nm at 40 to 80 uM in presence of KCl by electronic circular dichorism spectra analysis. In kind it is nucleic-acid assay. The procedure, abridged:
as §3

Test [11] relates to Calf thymus DNA. In words: Binding affinity to calf thymus DNA up to 80 uM in presence of KCl by electronic circular dichorism spectra analysis. The conditions noted are these: Bos taurus. In kind it is nucleic-acid assay. In outline:
as §3

The subject of test [12] is Calf thymus DNA. In words: Binding affinity to calf thymus DNA in presence of KCl by UV-spectra analysis. It is filed as nucleic-acid assay. The settings on record: Bos taurus.
Test [13] concerns Quadruplex DNA. In words: Binding affinity to telomeric 12 G-quadruplex DNA (unknown origin) assessed as increase in cotton effect amplitude up to 10 fold excess DNA concentration in presence of MPD by electronic circular dichorism spectra analysis. It is filed as nucleic-acid assay.

Active and inactive are the calls of the source. No cut-off for these calls is given here.

Consider `COc1ccc2c(c[n+](C)c3c4cc5c(cc4ccc23)OCO5)c1OC` [CHELERYTHRINE], for which the result in the test with Quadruplex DNA [1], in the test with Quadruplex DNA [3], in the test on Quadruplex DNA [7], with Quadruplex DNA [8], with Quadruplex DNA [9] and in the test with Quadruplex DNA [10] was Active. Moreover, the outcome in the test on Calf thymus DNA [11] and in the test with Calf thymus DNA [12] was Active. Moreover, the outcome in the test with Calf thymus DNA [2] was inactive. Besides, the concentration for a half-maximal effect (EC50) at Quadruplex DNA [4] is 2.59 µM; on Quadruplex DNA [5], 3.75 µM. For the same molecule, the Ratio EC50 in test [6] worked out at 0.7.
Consider `c1c2c(cc3c1OCO3)-c1cc3ccc4c(c3c[n+]1CC2)OCO4` [COPTISINE], for which the result with Quadruplex DNA [1], with Quadruplex DNA [3], with Quadruplex DNA [7], with Quadruplex DNA [8], in the test with Quadruplex DNA [9] and in the test on Quadruplex DNA [10] was Active. Besides, the outcome with Calf thymus DNA [11], with Calf thymus DNA [12] and in the test on Quadruplex DNA [13] was Active. For the same molecule, the result in the test with Calf thymus DNA [2] was inactive. Further, the EC50 at Quadruplex DNA [4] is 12 µM; on Quadruplex DNA [5] it was 5.93 µM. Further, the Ratio EC50 in test [6] came out at 2.

The EC50 is the concentration that produces a half-maximal response.
